Active and inactive are the calls of the source. The calls are words filed in the database; no cut-off is given here.

Assay [1] addresses Small conductance calcium-activated potassium channel protein 3 (Rattus norvegicus, UniProt P70605). Kind of assay: (§1) Inhibition of Wistar rat recombinant SK3 channel expressed in HEK293 cells by whole cell patch clamp technique. Format: cell-based. In outline:
(§2)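 Whole-cell patch clamp on HEK293 cells stably expressing rat SK3. Extracellular solution contains 4 mM K+. Pipette Ca2+ is buffered at 400 nM. Kd comes from single-concentration kinetics experiments (n = independent experiments), reported as mean ± SEM.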
On the technique in general: In patch-clamp work, channel activity is measured electrically.

Assay [2] deals with Small conductance calcium-activated potassium channel protein 3 (Rattus norvegicus) (UniProt P70605). The description is as §1. The class given is cell-based. In outline:
as §2

Assay [3] has as its target Small conductance calcium-activated potassium channel protein 2 (Homo sapiens, UniProt Q9H2S1). Kind of assay: Inhibition of human SK2 channel by inside-out patch clamp technique.
Assay [4] concerns the target T1, Small conductance calcium-activated potassium channel protein 3 (Homo sapiens, UniProt Q9UGI6). Put plainly: Inhibition of human SK3 channel by inside-out patch clamp technique.
Assay [5] addresses T1, Small conductance calcium-activated potassium channel protein 3. Kind of assay: Inhibition of wild type human SK3 channel expressed in HEK293 cells assessed as Ca2+ sensitivity by inside-out patch clamp technique. Format: cell-based. In outline:
(§3)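 Inside-out patches from HEK293 cells transiently transfected (lipofectamine) with hSK3 or hSK3(Q493A;D495A), recorded 2-4 days after transfection. Patches are exposed to a series of Ca2+-buffered solutions. Currents are normalized to the current induced by 10 µM Ca2+, and Hill fits give EC50(Ca2+) and nH. Mean ± SEM.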

For assay [6] the target is unchanged. Kind of assay: Inhibition of human SK3 channel expressed in HEK293 cells assessed as Ca2+ induced current after drug wash out by whole cell patch clamp technique in presence of bicuculline methobromide. The class given is cell-based. The method, boiled down:
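Whole-cell SK3 current is measured every 5 s at 0 mV from voltage ramps (-120 to +30 mV). Pipette Ca2+ is buffered at 400 nM. Inhibition is followed to steady state (about 5 min) and then washed out. Bicuculline methobromide (100 µM) is applied for 20 s during the wash. Kd is fitted from the kinetics.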

In assay [7] the target is Small conductance calcium-activated potassium channel protein 1 (Homo sapiens, UniProt Q92952). Put plainly: Inhibition of human SK1 channel by inside-out patch clamp technique.
Chain of Small conductance calcium-activated potassium channel protein 1 (Q92952 whole entry): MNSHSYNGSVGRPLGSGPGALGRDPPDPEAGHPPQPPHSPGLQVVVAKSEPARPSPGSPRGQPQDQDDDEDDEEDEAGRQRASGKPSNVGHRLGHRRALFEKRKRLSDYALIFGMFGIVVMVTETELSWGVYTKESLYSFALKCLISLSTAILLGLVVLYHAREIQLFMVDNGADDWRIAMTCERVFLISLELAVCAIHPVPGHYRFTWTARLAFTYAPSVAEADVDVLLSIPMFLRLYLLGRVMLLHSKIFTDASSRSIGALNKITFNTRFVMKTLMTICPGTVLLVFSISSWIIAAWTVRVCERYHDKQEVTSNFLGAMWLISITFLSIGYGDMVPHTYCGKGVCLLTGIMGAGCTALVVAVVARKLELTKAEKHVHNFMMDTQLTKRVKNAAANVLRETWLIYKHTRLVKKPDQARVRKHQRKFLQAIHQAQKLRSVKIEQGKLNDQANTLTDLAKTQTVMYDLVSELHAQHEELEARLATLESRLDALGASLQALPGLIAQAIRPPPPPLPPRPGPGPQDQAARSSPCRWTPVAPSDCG
Assay [8] concerns HEK293. Put plainly: Inhibition of human SK3 channel Q493A;D495A mutant expressed in HEK293 cells at 300 nM by whole cell assay. Format: cell-based.
A short description of assay [9]: Inhibition of human SK3 channel Q493A;D495A mutant expressed in HEK293 cells assessed as Ca2+ sensitivity by inside-out patch clamp technique. Format: cell-based. The method, boiled down: as §3
For assay [10], the target named is T1, Small conductance calcium-activated potassium channel protein 3. Kind of assay: Inhibition of wild type human SK3 channel expressed in HEK293 cells at 300 nM by whole cell assay. The class given is cell-based.
Assay [11] shares this target. Put plainly: Inhibition of wild type human SK3 channel expressed in HEK293 cells. Format: cell-based.
A short description of assay [12]: Inhibition of human SK3 channel Q493A;D495A mutant expressed in HEK293 cells. The class given is cell-based.

T1 sequence (Q9UGI6 whole entry): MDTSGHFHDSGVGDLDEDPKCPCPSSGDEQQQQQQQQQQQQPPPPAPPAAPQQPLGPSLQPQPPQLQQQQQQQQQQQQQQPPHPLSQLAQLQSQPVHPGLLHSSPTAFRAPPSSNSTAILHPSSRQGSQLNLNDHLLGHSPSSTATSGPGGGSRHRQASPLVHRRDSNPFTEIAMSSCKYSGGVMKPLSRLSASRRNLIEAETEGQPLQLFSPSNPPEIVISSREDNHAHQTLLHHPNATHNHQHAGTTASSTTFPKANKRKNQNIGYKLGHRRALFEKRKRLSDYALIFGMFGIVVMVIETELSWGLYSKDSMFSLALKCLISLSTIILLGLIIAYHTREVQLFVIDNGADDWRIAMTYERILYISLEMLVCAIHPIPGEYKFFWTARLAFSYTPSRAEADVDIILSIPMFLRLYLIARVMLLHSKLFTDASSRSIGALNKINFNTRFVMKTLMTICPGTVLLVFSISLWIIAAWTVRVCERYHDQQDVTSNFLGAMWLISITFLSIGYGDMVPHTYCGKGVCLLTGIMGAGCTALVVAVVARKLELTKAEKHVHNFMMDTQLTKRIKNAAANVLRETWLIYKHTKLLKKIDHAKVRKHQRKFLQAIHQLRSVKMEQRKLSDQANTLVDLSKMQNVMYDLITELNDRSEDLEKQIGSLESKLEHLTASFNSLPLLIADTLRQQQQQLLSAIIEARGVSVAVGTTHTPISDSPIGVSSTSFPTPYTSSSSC
Chain of Small conductance calcium-activated potassium channel protein 3 (Rattus norvegicus, UniProt P70605) (P70605 whole entry): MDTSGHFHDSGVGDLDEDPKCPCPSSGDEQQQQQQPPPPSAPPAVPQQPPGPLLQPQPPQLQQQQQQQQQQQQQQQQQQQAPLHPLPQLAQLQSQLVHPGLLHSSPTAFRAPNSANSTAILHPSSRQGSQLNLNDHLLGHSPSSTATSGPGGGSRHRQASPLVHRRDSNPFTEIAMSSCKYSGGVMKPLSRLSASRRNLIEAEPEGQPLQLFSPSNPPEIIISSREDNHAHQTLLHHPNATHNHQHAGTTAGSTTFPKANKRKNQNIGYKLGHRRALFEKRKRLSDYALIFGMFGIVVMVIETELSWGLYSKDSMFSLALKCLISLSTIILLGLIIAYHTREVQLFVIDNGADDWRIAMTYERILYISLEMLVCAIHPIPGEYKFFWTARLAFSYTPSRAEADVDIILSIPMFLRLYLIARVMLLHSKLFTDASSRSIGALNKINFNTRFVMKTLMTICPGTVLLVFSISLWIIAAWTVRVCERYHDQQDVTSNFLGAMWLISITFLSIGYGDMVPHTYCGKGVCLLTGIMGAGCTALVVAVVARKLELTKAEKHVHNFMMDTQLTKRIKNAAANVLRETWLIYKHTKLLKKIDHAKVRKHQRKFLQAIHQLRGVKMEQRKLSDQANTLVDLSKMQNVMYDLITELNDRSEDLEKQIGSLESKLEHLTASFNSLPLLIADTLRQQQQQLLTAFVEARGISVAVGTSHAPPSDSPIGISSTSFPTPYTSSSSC
Chain of Small conductance calcium-activated potassium channel protein 3 (Rattus norvegicus) (P70605 whole entry): as above
Chain of Small conductance calcium-activated potassium channel protein 2 (Q9H2S1 whole entry): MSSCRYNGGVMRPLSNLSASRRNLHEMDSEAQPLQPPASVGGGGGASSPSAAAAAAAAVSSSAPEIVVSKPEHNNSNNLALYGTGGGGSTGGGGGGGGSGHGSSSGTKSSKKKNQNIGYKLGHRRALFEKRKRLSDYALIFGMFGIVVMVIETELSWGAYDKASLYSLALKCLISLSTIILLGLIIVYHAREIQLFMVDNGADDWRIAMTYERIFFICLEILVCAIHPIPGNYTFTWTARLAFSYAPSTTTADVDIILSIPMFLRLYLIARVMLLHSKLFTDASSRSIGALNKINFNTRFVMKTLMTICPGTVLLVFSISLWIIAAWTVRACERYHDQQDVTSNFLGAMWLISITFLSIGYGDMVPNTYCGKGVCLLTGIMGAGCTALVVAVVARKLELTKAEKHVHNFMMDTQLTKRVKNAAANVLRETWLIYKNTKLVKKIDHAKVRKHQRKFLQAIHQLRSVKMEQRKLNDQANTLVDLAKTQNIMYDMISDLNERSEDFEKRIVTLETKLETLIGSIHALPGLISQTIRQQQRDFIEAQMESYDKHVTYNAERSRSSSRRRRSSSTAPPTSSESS

One may read the Kd as the free concentration of one partner at which half of the binding sites on the other are occupied at equilibrium, for simple one-to-one binding. `Clc1cccc2c1C(Nc1nc3ccccc3[nH]1)CCC2` (stereo not given): the Kd in assay [1] amounted to 0.027 µM.

`Cc1cc(NC2CCCCC2)nc(-n2nc(C)cc2C)n1`: the result in assay [2] was Active.

With `COc1cc2c3cc1Oc1cc(ccc1O)C[C@@H]1c4c(cc(OC)c(O)c4Oc4ccc(cc4)C[C@@H]3N(C)CC2)CC[N+]1(C)C`, in assay [1], the Kd turned out to be 16 µM.

As for `O=C(Nc1nc2ccccc2[nH]1)c1ccc(Cl)cc1`, the Kd in assay [1] is over 10 µM.

In the case of `Clc1ccc2c(c1)C(Nc1nc3ccccc3[nH]1)CCC2` (stereo not given), in assay [1], the Kd stood at 0.017 µM.

As to `Clc1ccc(CNc2nc3ccccc3[nH]2)cc1Cl`, in assay [1], the Kd amounted to 0.2 µM.

Regarding `CCn1c(=O)[nH]c2ccccc21`, in assay [2], the result was Active.

As to `Fc1ccc2c(c1)C(Nc1nc3ccccc3[nH]1)CCC2` (stereo not given), in [1], the Kd turned out to be 0.034 µM.

Regarding `c1ccc2c(c1)OCCC2Nc1nc2ccccc2[nH]1` (stereo not given), in assay [1], the Kd is over 10 µM.

In the case of `Cc1ccc2c(c1)C(Nc1nc3ccccc3[nH]1)CCC2` (stereo not given), the Kd in assay [1] was found to be 0.02 µM.

With `c1ccc(CNc2nc3ccccc3[nH]2)cc1`, the Kd in assay [1] is 2.7 µM.

Regarding `c1ccc2c(c1)CCC2Nc1nc2ccccc2[nH]1` (stereo not given), the Kd in assay [1] was found to be 0.79 µM.

Regarding `CC1CCc2ccccc2C1Nc1nc2ccccc2[nH]1` (stereo not given), the Kd in assay [1] was 0.17 µM.

In the case of `CC(=O)O[C@H]1C[C@@H]2CC[C@@H]3[C@H](CC[C@@]4(C)[C@H]3CC[C@H]([N+]3(C)CCCCC3)[C@@H]4OC(C)=O)[C@@]2(C)C[C@@H]1[N+]1(C)CCCCC1` [PENUCURONIUM], in [1], the Kd was found to be 21 µM.

Consider `c1ccc2[nH]c(NC3CCCc4ccncc43)nc2c1` (stereo not given), for which the Kd in assay [1] was found to be 6.5 µM.

With `c1ccc2c(c1)CCN(c1nc3ccccc3[nH]1)C2`, in [1], the Kd was 14 µM.

In the case of `c1ccc2[nH]c(NC3CCCc4sccc43)nc2c1` (stereo not given), in assay [1], the Kd amounted to 0.54 µM.

On to `c1ccc2c(c1)CCCC2Nc1nc2ccccc2[nH]1` (stereo not given), for which the dissociation constant (Kd) in assay [1] was found to be 0.13 µM.

With `O=C1Nc2c(ccc(Cl)c2Cl)/C1=N\O`, the outcome in [2] was Active.

For `COc1ccc(C[C@H]2c3cc(OC)c(OC)cc3CC[N+]2(C)C)cc1OC` [LAUDANOSINE METHIODIDE], the Kd in assay [1] came out at 2.6 µM.

Consider `COc1ccc(CC2c3cc(OC)c(OC)cc3CC[N+]2(C)CCC(=O)OCCCCCOC(=O)CC[N+]2(C)CCc3cc(OC)c(OC)cc3C2Cc2ccc(OC)c(OC)c2)cc1OC` (stereo not given) [ATRACURIUM], for which, in assay [1], the Kd stood at 6.4 µM.

For the compound `c1ccc2c(c1)c1cc[n+]2CCCCC[n+]2ccc(c3ccccc32)NCCCCCN1`, the equilibrium dissociation constant (Kd) in assay [1] worked out at 0.00043 µM.

Take `Clc1ccc(CNc2nc3ccccc3[nH]2)cc1`: the Kd in [1] was found to be 0.64 µM.

On to `c1ccc2c(c1)CCC(Nc1nc3ccccc3[nH]1)C2` (stereo not given), for which, in assay [1], the Kd worked out at 2 µM.

Turning to `Cc1cc(C)c2c(c1)C(Nc1nc3ccccc3[nH]1)CCC2` (stereo not given), the Kd in assay [1] stood at 0.033 µM.

With `c1ccc2c(c1)CCCCC2Nc1nc2ccccc2[nH]1` (stereo not given), the Kd in assay [1] is 0.59 µM.

Take `c1ccc(C2CCCN2c2nc3ccccc3[nH]2)cc1` (stereo not given): in assay [1], the Kd worked out at 1.6 µM.

As for `COc1ccc2c(c1)C(Nc1nc3ccccc3[nH]1)CCC2` (stereo not given), the Kd in assay [1] is 0.061 µM.

For `c1cc2cc(c1)C[n+]1ccc(c3ccccc31)NCc1ccc(cc1)CNc1cc[n+](c3ccccc13)C2`, the Kd in [1] stood at 0.0027 µM.

The EC50 is the concentration needed to bring the measured effect to its halfway point. For the compound `Clc1cc2c(cc1Cl)C(Nc1nc3ccccc3[nH]1)CCC2` (stereo not given), the Kd came to 0.047 µM in assay [3]; 0.06 µM in [4]; 0.0091 µM in assay [1]; 0.0078 µM in assay [6]; 0.054 µM in [7]. In assay [5], the EC50 stood at 1.81 µM.

Turning to `c1ccc(-c2ccc3c(c2)C(Nc2nc4ccccc4[nH]2)CCC3)cc1` (stereo not given), the Kd in assay [1] is 0.6 µM.

For the compound `c1ccc2c(c1)CCC[C@@H]2Nc1nc2ccccc2[nH]1`, the equilibrium dissociation constant (Kd) in assay [1] was 0.45 µM.

Consider `Clc1cccc2c1CCCC2Nc1nc2ccccc2[nH]1` (stereo not given), for which the Kd in [1] turned out to be 0.044 µM.

The term inhibition denotes the change of the read-out against control, counted positive when it falls. For `c1ccc2c(c1)CCC[C@H]2Nc1nc2ccccc2[nH]1`, the values for the inhibition in assay [8] and in assay [10] were 45% and 75%, respectively. Besides, the EC50 was 0.44 µM in assay [9] and 0.4 µM in [5]. The Kd came to 0.077 µM in assay [1], 0.1 µM in [11] and 0.43 µM in assay [12].

With `c1ccc2c(c1)SCCC2Nc1nc2ccccc2[nH]1` (stereo not given), in assay [1], the Kd was 0.13 µM.

Turning to `Clc1ccc2c(c1)CCCC2Nc1nc2ccccc2[nH]1` (stereo not given), the Kd in assay [1] stood at 0.12 µM.

For `c1ccc2c3c(ccc2c1)CCCC3Nc1nc2ccccc2[nH]1` (stereo not given), the Kd in [1] is 0.031 µM.

Take `c1ccc(C2CCCCN2c2nc3ccccc3[nH]2)cc1` (stereo not given): the Kd in assay [1] was found to be 0.75 µM.

With `c1ccc(CCc2nc3ccccc3[nH]2)cc1`, the equilibrium dissociation constant (Kd) in [1] is over 10 µM.

Take `CC1CCC(Nc2nc3ccccc3[nH]2)c2ccccc21` (stereo not given): the Kd in assay [1] was 0.032 µM.

In the case of `Brc1ccc2c(c1)C(Nc1nc3ccccc3[nH]1)CCC2` (stereo not given), in assay [1], the equilibrium dissociation constant (Kd) came to 0.011 µM.

A word on the IC50: it is the concentration needed to halve the response being measured. With `C[N+]1(C)CCc2cc3c(cc2[C@H]1[C@@H]1OC(=O)c2c1ccc1c2OCO1)OCO3`, the half-inhibitory concentration (IC50) in [1] was 7 µM.

For `c1ccc2c(c1)CC(Nc1nc3ccccc3[nH]1)C2`, the Kd in assay [1] worked out at 1.7 µM.

As to `Cc1cc(N)c2ccccc2[n+]1CCCCCCCCCC[n+]1c(C)cc(N)c2ccccc21` [DEQUALINIUM CHLORIDE], the Kd in assay [1] turned out to be 0.18 µM.

For the origin of these results see ChEMBL document CHEMBL1140213, “Synthesis and structure-activity relationship studies of 2-(N-substituted)-aminobenzimidazoles as potent negative gating modulators ofsmall conductance Ca2+-activated K+ channels” (J Med Chem, 2008).
